Data as given in ChEMBL document CHEMBL4732106, “Paracetamol analogues conjugated by FAAH induce TRPV1-mediated antinociception without causing acute liver toxicity” (Eur J Med Chem, 2021).
Active and inactive are the calls of the source. The rule behind the calls is not given here.

Tests used:
[1] = Hepatotoxicity in C57BL/6 mouse assessed as change in ALT level at 300 mg/kg, ip measured after 12 hrs; format: toxicity, organism-based; details: in vivo
In short: (§1)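 Male C57BL/6 mice (8 weeks) were fasted 12–16 h, then given 300 mg kg⁻¹ i.p. in saline. At 12 h, blood was taken for serum ALT/AST (automated analyser). The left medial liver lobe was fixed in 4% formaldehyde, cryosectioned at 10 μm and stained with H&E. The ALT/AST ratio was tested against 1. Mean ± SEM, n = 6–7.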

[2] = target: T1, Fatty-acid amide hydrolase 1 (Mus musculus, UniProt O08914); experiment: Substrate activity at FAAH in FAAH+/+ mouse brain assessed as N-arachidonoyl conjugate level per g protein at 0.1 mM measured after 20 mins by LC-MS/MS analysis; format: ADME, tissue-based; details: 100 µM
T1 sequence (O08914 whole entry): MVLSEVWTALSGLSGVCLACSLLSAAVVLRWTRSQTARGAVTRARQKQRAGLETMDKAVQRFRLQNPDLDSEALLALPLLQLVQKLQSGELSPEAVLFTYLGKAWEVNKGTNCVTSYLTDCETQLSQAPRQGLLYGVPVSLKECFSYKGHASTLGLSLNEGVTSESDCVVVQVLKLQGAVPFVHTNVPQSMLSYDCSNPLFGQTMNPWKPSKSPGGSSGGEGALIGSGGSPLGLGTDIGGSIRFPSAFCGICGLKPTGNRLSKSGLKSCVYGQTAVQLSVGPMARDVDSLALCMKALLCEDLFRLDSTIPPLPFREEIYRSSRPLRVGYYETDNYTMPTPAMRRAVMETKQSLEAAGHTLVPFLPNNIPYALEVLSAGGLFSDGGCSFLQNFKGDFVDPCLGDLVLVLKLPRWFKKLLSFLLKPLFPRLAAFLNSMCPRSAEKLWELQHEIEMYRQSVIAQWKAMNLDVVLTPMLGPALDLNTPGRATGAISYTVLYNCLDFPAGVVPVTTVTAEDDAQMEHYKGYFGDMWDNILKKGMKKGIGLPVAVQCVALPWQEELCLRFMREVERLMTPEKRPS
In short: (§2)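 Brains from FAAH+/+ or FAAH-/- mice were homogenized in ice-cold 10 mM Tris with 1 mM EDTA and 0.3 mM ascorbic acid. Aliquots were incubated with 0.1 mM primary amine for 20 min at 37 °C with stirring. Reactions were stopped with cold acetone containing AM404-d4 internal standard, and conjugates were measured by LC-MS/MS. n = 5–7.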

Mus musculus [3] = experiment: Antinociceptive activity in ip dosed C57BL/6 mouse assessed as reduction in licking time during second phase treated for 10 mins and measured for 15 to 40 mins by formalin test; format: functional, organism-based; details: dose 25-100 mg/kg, time 50.0 min
In short: (§3)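 Male C57BL/6 mice, 8 weeks old, randomized in equal blocks (5–10 per group), observer blinded. The test amine or vehicle was given i.p. 10 min before intraplantar 2.5% formalin (25 μl/mouse). Time spent biting/licking the injected paw was recorded in phase I (0–5 min) and phase II (15–40 min). Mean ± SEM, n = 5–6.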

[4] = Prodrug conversion in FAAH-/- mouse brain assessed as N-arachidonoyl conjugate level per g protein at 0.1 mM measured after 20 mins by LC-MS/MS analysis; format: ADME, tissue-based; details: in vitro, 100 µM; in short: as §2
Mus musculus [5] = experiment: Antinociceptive activity in ip dosed C57BL/6 mouse assessed as reduction in licking time during first phase treated for 10 mins and measured for 5 mins by formalin test; format: functional, organism-based; details: dose 25-100 mg/kg, time 15.0 min; in short: as §3
Mus musculus [6] = experiment: Antipyretic activity against LPS-induced C57BL/6 mouse model of hyperthermia assessed as TXB2 level in diencephalon at 25 mg/kg, ip measured after 40 mins by LC-MS/MS analysis relative to control; format: functional
In short: (§4)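 Male C57BL/6 mice got LPS (E. coli O111:B4, 100 μg kg⁻¹ i.p.) or saline, then 3 h later the drug i.p. in Ringer's acetate vehicle. Diencephalon was taken 40 min later and homogenized in Tris/EDTA/ascorbate with 10 μM MAFP and 100 μM ibuprofen. Prostanoids were quantified by negative-ion LC-MS/MS and expressed as % of LPS + vehicle. n = 6.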

Mus musculus [7] = experiment: Antipyretic activity against LPS-induced C57BL/6 mouse model of hyperthermia assessed as PGF2alpha level in diencephalon at 25 mg/kg, ip measured after 40 mins by LC-MS/MS analysis relative to control; format: functional; in short: as §4
[8] = Prodrug conversion in FAAH+/+ mouse brain assessed as N-arachidonoyl conjugate level per g protein at 100 mg/kg, ip measured after 20 mins by LC-MS/MS analysis; format: ADME, organism-based; design: unit: pmol/g protein; details: in vivo
In short: (§5)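 FAAH+/+ and FAAH-/- mice (both sexes) received the primary amine i.p. in saline (sometimes with 5% DMSO). Brains were collected 20 min later, frozen, and homogenized in Tris/EDTA/ascorbate with 10 μM MAFP. N-arachidonoyl conjugates were quantified by positive-ion LC-MS/MS and normalized to protein.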

Mus musculus [9] = experiment: Antinociceptive activity in C57BL/6 mouse assessed as reduction in licking time during second phase at 25 mg/kg, ip treated for 10 mins and measured for 15 to 40 mins in presence of TRPV1 antagonist capsazepine by formalin test; format: functional, organism-based; details: time 50.0 min
In short: (§6)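 Male C57BL/6 mice, 8 weeks old. URB937 (5 μg in 5 μl) or capsazepine (10 μg in 5 μl) was given i.c.v. under brief isoflurane, 2 mm deep, 5 min before the i.p. test amine. Formalin 2.5% (25 μl) was injected intraplantar 10 min after dosing. Paw biting/licking time was scored in phase I (0–5 min) and phase II (15–40 min) by a blinded observer. Mean ± SEM, n = 8–14.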

Mus musculus [10] = experiment: Antinociceptive activity in C57BL/6 mouse assessed as reduction in licking time during first phase at 25 mg/kg, ip treated for 10 mins and measured for 5 mins in presence of FAAH inhibitor URB937 by formalin test; format: functional, organism-based; details: time 15.0 min; in short: as §6
Mus musculus [11] = experiment: Antinociceptive activity in C57BL/6 mouse assessed as reduction in licking time during first phase at 25 mg/kg, ip treated for 10 mins and measured for 5 mins in presence of TRPV1 antagonist capsazepine by formalin test; format: functional, organism-based; details: time 15.0 min; in short: as §6
Mus musculus [12] = experiment: Antinociceptive activity in C57BL/6 mouse assessed as reduction in licking time during second phase at 25 mg/kg, ip treated for 10 mins and measured for 15 to 40 mins in presence of FAAH inhibitor URB937 by formalin test; format: functional, organism-based; details: time 50.0 min; in short: as §6
[13] = Effect on locomotor activity in C57BL/6 mouse assessed as change in latency to fall at 25 mg/kg, ip treated for 10 mins measured up to 60 mins by rotarod test; format: ADME, organism-based; details: in vivo, 1 h
In short: (§7)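 Male C57BL/6 mice were first trained on a rotarod at a constant 4 rpm in 1-min sessions. At various times after i.p. dosing, the drum was accelerated from 4 to 40 rpm over 5 min and the latency to fall was recorded.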

[14] = Prodrug conversion in FAAH-/- mouse brain assessed as N-arachidonoyl conjugate level per g protein at 100 mg/kg, ip measured after 20 mins by LC-MS/MS analysis; format: ADME, organism-based; design: unit: pmol/g protein; details: in vivo; in short: as §5
Mus musculus [15] = experiment: Antipyretic activity against LPS-induced C57BL/6 mouse model of hyperthermia assessed as PGE2 level in diencephalon at 25 mg/kg, ip measured after 40 mins by LC-MS/MS analysis relative to control; format: functional; in short: as §4
Mus musculus [16] = experiment: Antipyretic activity against LPS-induced C57BL/6 mouse model of hyperthermia assessed as 6-keto-PGF1alpha level in diencephalon at 25 mg/kg, ip measured after 40 mins by LC-MS/MS analysis relative to control; format: functional; in short: as §4
Mus musculus [17] = experiment: Antipyretic activity against LPS-induced C57BL/6 mouse model of hyperthermia assessed as reduction in body temperature at 25 mg/kg, ip measured after 48 mins; format: functional, organism-based
In short: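 Male C57BL/6 mice carried telemetry and recovered ≥1 week before use, housed at 29 °C ambient (near-thermoneutral). LPS 100 μg kg⁻¹ i.p. or saline was given, then drug or Ringer's acetate vehicle i.p. 3 h later. Core temperature was recorded continuously and analysed at the nadir time point. n = 4–9 per group.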

[18] = Hepatotoxicity in C57BL/6 mouse assessed as centrilobular necrosis at 300 mg/kg, ip measured after 12 hrs by H and E staining based microscopic analysis; format: toxicity, organism-based; details: in vivo; in short: as §1
[19] = target: T2, Transient receptor potential cation channel subfamily V member 1 (Rattus norvegicus, UniProt O35433); experiment: Agonist activity at TRPV1 in rat isolated mesenteric arteries assessed as vasorelaxation of phenylephrine-induced contraction; format: tissue-based, Artery
T2 sequence (O35433 whole entry): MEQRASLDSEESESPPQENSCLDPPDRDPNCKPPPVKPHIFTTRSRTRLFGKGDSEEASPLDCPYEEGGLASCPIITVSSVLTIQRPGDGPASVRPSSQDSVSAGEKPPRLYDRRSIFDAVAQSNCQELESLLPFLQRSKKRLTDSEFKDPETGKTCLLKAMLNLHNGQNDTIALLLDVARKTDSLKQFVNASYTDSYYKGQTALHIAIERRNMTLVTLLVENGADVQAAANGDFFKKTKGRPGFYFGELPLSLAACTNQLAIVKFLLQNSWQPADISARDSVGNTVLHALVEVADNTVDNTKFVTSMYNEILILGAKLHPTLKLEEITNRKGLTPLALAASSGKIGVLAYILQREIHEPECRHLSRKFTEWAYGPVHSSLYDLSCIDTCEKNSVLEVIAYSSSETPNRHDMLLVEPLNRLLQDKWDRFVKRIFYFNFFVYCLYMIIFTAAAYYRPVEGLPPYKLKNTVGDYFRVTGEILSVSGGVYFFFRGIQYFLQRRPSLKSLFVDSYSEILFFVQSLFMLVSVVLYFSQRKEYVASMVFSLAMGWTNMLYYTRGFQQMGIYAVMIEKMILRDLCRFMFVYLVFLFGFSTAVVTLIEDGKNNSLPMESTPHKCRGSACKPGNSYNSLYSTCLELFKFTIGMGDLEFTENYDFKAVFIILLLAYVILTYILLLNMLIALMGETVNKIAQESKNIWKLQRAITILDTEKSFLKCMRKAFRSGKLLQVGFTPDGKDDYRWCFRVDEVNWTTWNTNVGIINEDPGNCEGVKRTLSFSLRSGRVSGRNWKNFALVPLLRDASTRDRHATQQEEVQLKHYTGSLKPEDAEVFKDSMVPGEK
In short: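 Indomethacin 10 μM and Nω-nitro-L-arginine 100 μM were present throughout. Segments were precontracted with phenylephrine and exposed to conjugate concentrations. pEC₅₀ taken at half-maximal relaxation; mean ± SEM, n = animals.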

[20] = target: T2, Transient receptor potential cation channel subfamily V member 1; experiment: Agonist activity at TRPV1 in rat isolated mesenteric arteries assessed as vasorelaxation of phenylephrine-induced contraction in presence of TRPV1 antagonist capsazepine; format: tissue-based, Artery
In short: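 Segments from male Wistar rats (200–250 g) were bathed in pH 7.4 physiological salt solution at 37 °C, gassed 95% O₂/5% CO₂, with indomethacin 10 μM and Nω-nitro-L-arginine 100 μM present. After phenylephrine precontraction, conjugate concentration–relaxation curves were run in the presence of capsazepine 3 μM. pEC₅₀ is the negative log molar concentration giving half-maximal relaxation; mean ± SEM, n = animals.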

[21] = Prodrug conversion in FAAH+/+ mouse brain assessed as N-arachidonoyl conjugate level per g protein at 300 mg/kg, ip measured after 20 mins by LC-MS/MS analysis; format: ADME, organism-based; details: in vivo; in short: as §5
[22] = Prodrug conversion in FAAH-/- mouse brain assessed as N-arachidonoyl conjugate level per g protein at 300 mg/kg, ip measured after 20 mins by LC-MS/MS analysis; format: ADME, organism-based; details: in vivo; in short: as §5
[23] = Effect on locomotor activity in C57BL/6 mouse assessed as change in latency to fall at 50 to 75 mg/kg, ip treated for 10 mins measured up to 60 mins by rotarod test; format: ADME, organism-based; details: in vivo, 1 h, dose 50-75 mg/kg; in short: as §7
Mus musculus [24] = experiment: Antinociceptive activity in C57BL/6 mouse assessed as reduction in licking time during first phase at 50 mg/kg, ip treated for 10 mins and measured for 5 mins in presence of FAAH inhibitor URB937 by formalin test; format: functional, organism-based; details: time 15.0 min; in short: as §6
Mus musculus [25] = experiment: Antinociceptive activity in C57BL/6 mouse assessed as reduction in licking time during first phase at 50 mg/kg, ip treated for 10 mins and measured for 5 mins in presence of TRPV1 antagonist capsazepine by formalin test; format: functional, organism-based; details: time 15.0 min; in short: as §6
Mus musculus [26] = experiment: Antinociceptive activity in C57BL/6 mouse assessed as reduction in licking time during second phase at 50 mg/kg, ip treated for 10 mins and measured for 15 to 40 mins in presence of TRPV1 antagonist capsazepine by formalin test; format: functional, organism-based; details: time 50.0 min; in short: as §6
Mus musculus [27] = experiment: Antinociceptive activity in C57BL/6 mouse assessed as reduction in licking time during second phase at 50 mg/kg, ip treated for 10 mins and measured for 15 to 40 mins in presence of FAAH inhibitor URB937 by formalin test; format: functional, organism-based; details: time 50.0 min; in short: as §6

Compound	Drug metabolism [2]	Drug metabolism [4]	Drug metabolism [8]	Drug metabolism [14]	EC50 [19]	EC50 [20]	further results
Nc1ccc2[nH]ncc2c1	12 nmol/g	0.09 nmol/g	1731 pmol	161 pmol			Activity [1]: Non-Toxic; Activity (Mus musculus [3]): Dose-dependent effect; Activity (Mus musculus [5]): Dose-dependent effect; Activity (Mus musculus [6]): 91%; Activity (Mus musculus [7]): 100%; Activity (Mus musculus [9]): inactive; Activity (Mus musculus [10]): Active; Activity (Mus musculus [11]): Active; Activity (Mus musculus [12]): inactive; Activity [13]: Non-Toxic; Activity (Mus musculus [15]): 96%; Activity (Mus musculus [16]): 99%; Activity (Mus musculus [17]): Active; Activity [18]: Non-Toxic
CCCCC/C=C\C/C=C\C/C=C\C/C=C\CCCC(=O)NCc1ccc(O)c(OC)c1					0.501 nM		
CCCCC/C=C\C/C=C\C/C=C\C/C=C\CCCC(=O)Nc1ccc(OC)c(O)c1					3.16 nM	63.1 nM	
CCCCC/C=C\C/C=C\C/C=C\C/C=C\CCCC(=O)Nc1ccc(O)c(OC)c1					1.26 nM	15.8 nM	
COc1cc(CN)ccc1O	2.5 nmol/g	0.01 nmol/g					Activity [1]: Non-Toxic; Drug metabolism [21]: 40 pmol; Drug metabolism [22]: Metabolite_Notdetected; Activity [18]: Non-Toxic
CCCCC/C=C\C/C=C\C/C=C\C/C=C\CCCC(=O)Nc1ccc2[nH]ncc2c1					12.6 nM	398 nM	
CCCCC/C=C\C/C=C\C/C=C\C/C=C\CCCC(=O)NCc1ccc2[nH]ncc2c1					3.98 nM	158 nM	
NCc1ccc2[nH]ncc2c1	2.5 nmol/g	0.04 nmol/g	58 pmol	58 pmol			
COc1cc(N)ccc1O	0.54 nmol/g	0.005 nmol/g	82 pmol	190 pmol			
CCCCC/C=C\C/C=C\C/C=C\C/C=C\CCCC(=O)Nc1ccc(O)cc1					50.1 nM		
COc1ccc(N)cc1O	3 nmol/g	0.06 nmol/g	283 pmol	42 pmol			Activity [1]: Non-Toxic; Activity (Mus musculus [3]): Dose-dependent effect; Activity (Mus musculus [5]): Dose-dependent effect; Activity [23]: Non-Toxic; Activity (Mus musculus [24]): Active; Activity (Mus musculus [25]): Active; Activity (Mus musculus [26]): inactive; Activity (Mus musculus [27]): inactive; Activity [18]: Non-Toxic
